Test results taken from ChEMBL document CHEMBL3351230, “Synthesis of 2-anilinopyridine dimers as microtubule targeting and apoptosis inducing agents” (Bioorg Med Chem, 2014).
pIC50: −log10 of the molar value. Active and inactive are the calls of the source. The rule behind the calls is not given here.

Assays:
[1] = test system: DU-145; experiment: Antiproliferative activity against human DU145 cells assessed as growth inhibition after 48 hrs by SRB assay; conditions: DU-145, 48 h
[2] = test system: MCF7; experiment: Antiproliferative activity against human MCF7 cells assessed as growth inhibition after 48 hrs by SRB assay; conditions: MCF7, 48 h
[3] = test system: A549; experiment: Antiproliferative activity against human A549 cells assessed as growth inhibition after 48 hrs by SRB assay; conditions: A549, 48 h
[4] = test system: DU-145; experiment: Induction of apoptosis in human DU145 cells assessed as late apoptotic cells at 2 uM after 48 hrs by annexin V-FITC/propidium iodide staining-based flow cytometric analysis (reference value: 1.96%); assay type: functional
[5] = test system: DU-145; experiment: Cell cycle arrest in human DU145 cells assessed as cells accumulation at G2/M phase at 1 uM after 48 hrs by propidium iodide staining-based flow cytometric analysis (reference value: 6.81%); assay type: functional
[6] = biological target: T1, Tubulin (Homo sapiens) (UniProt P68371+Q9H4B7+P0DPH7+P68366+Q13509+Q71U36+P04350+Q3ZCM7+P07437+P68363+Q9BQE3+Q6PEY2+Q13885+Q9BVA1+Q9BUF5); experiment: Displacement of colchicine from tubulin (unknown origin) at 5 to 25 uM after 60 mins by competitive binding assay; assay type: protein-complex assay
How it was run: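 Compound (5, 10, 15, 20, 25 µM) was co-incubated with 4 µM colchicine and 3 µM tubulin in 30 mM Tris buffer for 60 min at 37 °C. Tubulin–colchicine fluorescence was read at ex 350 / em 435 nm. Buffer blank was subtracted and values were normalized to DMSO control (F/F0). Nocodazole or E7010 served as positive control and taxol as negative control.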

[7] = test system: DU-145; experiment: Cell cycle arrest in human DU145 cells assessed as cells accumulation at SubG1 phase at 1 uM after 48 hrs by propidium iodide staining-based flow cytometric analysis (reference value: 3.52%); assay type: functional
[8] = test system: DU-145; experiment: Cell cycle arrest in human DU145 cells assessed as cells accumulation at SubG1 phase at 2 uM after 48 hrs by propidium iodide staining-based flow cytometric analysis (reference value: 3.52%); assay type: functional
[9] = test system: DU-145; experiment: Induction of apoptosis in human DU145 cells assessed as early apoptotic cells at 2 uM after 48 hrs by annexin V-FITC/propidium iodide staining-based flow cytometric analysis (reference value: 0.71%); assay type: functional
[10] = test system: DU-145; experiment: Induction of apoptosis in human DU145 cells assessed as mitochondrial membrane potential drop measured as viable cells at 2 uM after 48 hrs using JC-1 staining-based flow cytometry (reference value: 0%); assay type: functional
[11] = biological target: T1, Tubulin (Homo sapiens); experiment: Inhibition of tubulin polymerization (unknown origin) at 3 uM after 1 hr by fluorescence analysis; assay type: protein-complex assay
How it was run: (§1)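 Fluorescence-reporter tubulin polymerization kit. Tubulin (3 mg/mL) in PEM buffer with 1 mM GTP, with or without compound (3 µM, or 2.5–15 µM for IC50). Fluorescence (ex 360 / em 420 nm) was followed for 1 h at 37 °C. IC50 is the concentration giving 50% inhibition of assembly versus control. Data are mean ± SD of two experiments in triplicate, with E7010 as positive control.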

[12] = test system: DU-145; experiment: Cell cycle arrest in human DU145 cells assessed as cells accumulation at G0/G1 phase at 1 uM after 48 hrs by propidium iodide staining-based flow cytometric analysis (reference value: 84.75%); assay type: functional
[13] = test system: DU-145; experiment: Induction of apoptosis in human DU145 cells assessed as mitochondrial membrane potential drop measured as early apoptotic cells at 1 uM after 48 hrs using JC-1 staining-based flow cytometry (reference value: 9.1%); assay type: functional
[14] = test system: DU-145; experiment: Cell cycle arrest in human DU145 cells assessed as cells accumulation at G2/M phase at 2 uM after 48 hrs by propidium iodide staining-based flow cytometric analysis (reference value: 6.81%); assay type: functional
[15] = test system: DU-145; experiment: Induction of apoptosis in human DU145 cells assessed as mitochondrial membrane potential drop measured as necrotic cells at 2 uM after 48 hrs using JC-1 staining-based flow cytometry (reference value: 0%); assay type: functional
[16] = test system: DU-145; experiment: Induction of apoptosis in human DU145 cells assessed as viable cells at 1 uM after 48 hrs by annexin V-FITC/propidium iodide staining-based flow cytometric analysis (reference value: 97.12%); assay type: functional; conditions: DU-145, 48 h, read-out: Activity
[17] = test system: DU-145; experiment: Cell cycle arrest in human DU145 cells assessed as cells accumulation at S phase at 1 uM after 48 hrs by propidium iodide staining-based flow cytometric analysis (reference value: 4.18%); assay type: functional
[18] = test system: DU-145; experiment: Induction of apoptosis in human DU145 cells assessed as mitochondrial membrane potential drop measured as late apoptotic cells at 2 uM after 48 hrs using JC-1 staining-based flow cytometry (reference value: 90.9%); assay type: functional
[19] = test system: DU-145; experiment: Induction of apoptosis in human DU145 cells assessed as necrotic cells at 1 uM after 48 hrs by annexin V-FITC/propidium iodide staining-based flow cytometric analysis (reference value: 0.22%); assay type: functional
[20] = test system: DU-145; experiment: Induction of apoptosis in human DU145 cells assessed as induction of DNA fragmentation at 1 uM after 48 hrs by agarose gel electrophoresis; assay type: functional, cell-based
How it was run: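 DU-145 cells (1×10^6, six-well) were seeded 24 h, then treated at 1 µM for 48 h. Lysates were digested with SDS/RNase A for 2 h at 56 °C, then proteinase K for 2 h at 37 °C. DNA was precipitated with ammonium acetate and ethanol at −80 °C, dissolved in TE, and resolved on 2% agarose against a 100 bp marker.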

[21] = test system: DU-145; experiment: Induction of apoptosis in human DU145 cells assessed as mitochondrial membrane potential drop measured as viable cells at 1 uM after 48 hrs using JC-1 staining-based flow cytometry (reference value: 0%); assay type: functional
[22] = test system: DU-145; experiment: Induction of apoptosis in human DU145 cells assessed as mitochondrial membrane potential drop measured as early apoptotic cells at 2 uM after 48 hrs using JC-1 staining-based flow cytometry (reference value: 9.1%); assay type: functional
[23] = test system: DU-145; experiment: Cell cycle arrest in human DU145 cells assessed as cells accumulation at G0/G1 phase at 2 uM after 48 hrs by propidium iodide staining-based flow cytometric analysis (reference value: 84.75%); assay type: functional
[24] = test system: DU-145; experiment: Induction of apoptosis in human DU145 cells assessed as viable cells at 2 uM after 48 hrs by annexin V-FITC/propidium iodide staining-based flow cytometric analysis (reference value: 97.12%); assay type: functional; conditions: DU-145, 48 h, read-out: Activity
[25] = test system: DU-145; experiment: Induction of apoptosis in human DU145 cells assessed as increase in caspase 3 activation at 2 uM after 48 hrs by ELISA; assay type: functional
How it was run: (§2)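 DU-145 cells were treated at 1 or 2 µM for 48 h, pelleted and PBS-washed. Pellets were lysed 15 min and centrifuged at 20,000 rpm for 15 min. Caspase-3 activity in the supernatant was measured by a colorimetric ELISA-based kit per the manufacturer. Activity is expressed as fold over untreated control, mean ± SD of two experiments in triplicate.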

[26] = test system: DU-145; experiment: Induction of apoptosis in human DU145 cells assessed as late apoptotic cells at 1 uM after 48 hrs by annexin V-FITC/propidium iodide staining-based flow cytometric analysis (reference value: 1.96%); assay type: functional
[27] = test system: DU-145; experiment: Induction of apoptosis in human DU145 cells assessed as reduction in mitochondrial membrane potential at 2 uM after 48 hrs using JC-1 staining-based flow cytometry; assay type: functional, cell-based
[28] = test system: DU-145; experiment: Induction of apoptosis in human DU145 cells assessed as mitochondrial membrane potential drop measured as late apoptotic cells at 1 uM after 48 hrs using JC-1 staining-based flow cytometry (reference value: 90.9%); assay type: functional
[29] = test system: DU-145; experiment: Induction of apoptosis in human DU145 cells assessed as increase in caspase 3 activation at 1 uM after 48 hrs by ELISA; assay type: functional
How it was run: as §2

[30] = test system: DU-145; experiment: Induction of apoptosis in human DU145 cells assessed as mitochondrial membrane potential drop measured as necrotic cells at 1 uM after 48 hrs using JC-1 staining-based flow cytometry (reference value: 0%); assay type: functional
[31] = test system: DU-145; experiment: Cell cycle arrest in human DU145 cells assessed as cells accumulation at S phase at 2 uM after 48 hrs by propidium iodide staining-based flow cytometric analysis (reference value: 4.18%); assay type: functional
[32] = biological target: Tubulin; experiment: Inhibition of tubulin polymerization (unknown origin) after 1 hr by fluorescence analysis; assay type: protein-complex assay, Homo sapiens
How it was run: as §1

[33] = test system: DU-145; experiment: Induction of apoptosis in human DU145 cells assessed as early apoptotic cells at 1 uM after 48 hrs by annexin V-FITC/propidium iodide staining-based flow cytometric analysis (reference value: 0.71%); assay type: functional
[34] = test system: DU-145; experiment: Induction of apoptosis in human DU145 cells assessed as necrotic cells at 2 uM after 48 hrs by annexin V-FITC/propidium iodide staining-based flow cytometric analysis (reference value: 0.22%); assay type: functional

## O=C(Nc1cccnc1Nc1ccc(Cl)cc1)c1cccnc1Nc1ccc(F)cc1
[1]
  GI50: 4.1 µM
[2]
  GI50: > 100 µM
[3]
  GI50: > 100 µM

## O=C(Nc1cccnc1Nc1ccccc1)c1cccnc1Nc1cc(C(F)(F)F)cc(C(F)(F)F)c1
[1]
  GI50: 4.8 µM
[2]
  GI50: 5.4 µM
[3]
  GI50: 3.2 µM

## COc1cc(Nc2ncccc2C(=O)Nc2cccnc2Nc2ccc(F)cc2)cc(OC)c1OC
[1]
  GI50: 7 µM
[2]
  GI50: > 100 µM
[3]
  GI50: > 100 µM

## COc1ccc(Nc2ncccc2NC(=O)c2cccnc2Nc2ccc(OC)cc2)cc1
[1]
  GI50: 21.2 µM
[2]
  GI50: > 100 µM
[3]
  GI50: > 100 µM

## COc1ccc(Nc2ncccc2NC(=O)c2cccnc2Nc2cc(OC)c(OC)c(OC)c2)cc1
[1]
  GI50: > 100 µM
[2]
  GI50: > 100 µM
[3]
  GI50: > 100 µM

## COc1ccc(Nc2ncccc2C(=O)Nc2cccnc2Nc2ccc(F)cc2)cc1
[1]
  GI50: > 100 µM
[2]
  GI50: 17.3 µM
[3]
  GI50: 18.5 µM

## COc1ccc(Nc2ncccc2C(=O)Nc2cccnc2Nc2ccccc2)cc1
[1]
  GI50: 8.1 µM
[2]
  GI50: > 100 µM
[3]
  GI50: > 100 µM

## O=C(Nc1cccnc1Nc1ccc(F)cc1)c1cccnc1Nc1cc(C(F)(F)F)cc(C(F)(F)F)c1
[4]
  Activity: 16.53%
[5]
  Activity: 32.49%
[6]
  inhibition: Active
[7]
  Activity: 4.64%
[1]
  GI50: 0.99 µM
[8]
  Activity: 2.41%
[2]
  GI50: > 100 µM
[9]
  Activity: 5.97%
[10]
  Activity: 0%
[11]
  inhibition: 64.3%
[12]
  Activity: 57.93%
[13]
  Activity: 10.6%
[14]
  Activity: 41.19%
[15]
  Activity: 0%
[16]
  viability at 1 µM: 80.4%
[17]
  Activity: 1.63%
[18]
  Activity: 67.4%
[19]
  Activity: 1.27%
[20]
  Activity: Active
[21]
  Activity: 0%
[22]
  Activity: 32.6%
[23]
  Activity: 53.38%
[24]
  viability at 2 µM: 75.7%
[25]
  fold change (FC): 2
[26]
  Activity: 14.03%
[27]
  inhibition: Active
[28]
  Activity: 89.4%
[29]
  fold change (FC): 2
[30]
  Activity: 0%
[31]
  Activity: 1.77%
[32]
  pIC50: 5.67
[3]
  GI50: 39.2 µM
[33]
  Activity: 4.28%
[34]
  Activity: 1.84%

## COc1ccc(Nc2ncccc2C(=O)Nc2cccnc2Nc2ccc(Cl)cc2)cc1
[1]
  GI50: 16.6 µM
[2]
  GI50: 28.8 µM
[3]
  GI50: > 100 µM

## O=C(Nc1cccnc1Nc1ccccc1)c1cccnc1Nc1ccc(F)cc1
[1]
  GI50: 7.7 µM
[2]
  GI50: > 100 µM
[3]
  GI50: > 100 µM

## O=C(Nc1cccnc1Nc1ccc(Cl)cc1)c1cccnc1Nc1cc(C(F)(F)F)cc(C(F)(F)F)c1
[1]
  GI50: 3.1 µM
[2]
  GI50: 10.5 µM
[3]
  GI50: 3.9 µM

## COc1ccc(Nc2ncccc2NC(=O)c2cccnc2Nc2cc(C(F)(F)F)cc(C(F)(F)F)c2)cc1
[1]
  GI50: 9.8 µM
[2]
  GI50: > 100 µM
[3]
  GI50: > 100 µM

## COc1cc(Nc2ncccc2C(=O)Nc2cccnc2Nc2ccc(Cl)cc2)cc(OC)c1OC
[1]
  GI50: 10.5 µM
[2]
  GI50: > 100 µM
[3]
  GI50: > 100 µM

## COc1ccc(S(=O)(=O)Nc2cccnc2Nc2ccc(O)cc2)cc1 [ABT-751]
[4]
  Activity: 17.72%
[6]
  inhibition: Active
[1]
  GI50: 1.81 µM
[8]
  Activity: 4.11%
[2]
  GI50: 1.25 µM
[9]
  Activity: 3.93%
[10]
  Activity: 0%
[14]
  Activity: 36.52%
[15]
  Activity: 0%
[18]
  Activity: 81.9%
[22]
  Activity: 18.1%
[23]
  Activity: 54.38%
[24]
  viability at 2 µM: 77.3%
[31]
  Activity: 2.94%
[32]
  pIC50: 5.62
[3]
  GI50: 1.31 µM
[34]
  Activity: 1.01%

## COc1cc(Nc2ncccc2C(=O)Nc2cccnc2Nc2ccccc2)cc(OC)c1OC
[1]
  GI50: > 100 µM
[2]
  GI50: > 100 µM
[3]
  GI50: 6 µM

## O=C(Nc1cccnc1Nc1ccc(F)cc1)c1cccnc1Nc1ccc(F)cc1
[1]
  GI50: 8.4 µM
[2]
  GI50: 16 µM
[3]
  GI50: 15.2 µM

## COc1ccc(Nc2ncccc2NC(=O)c2cccnc2Nc2ccc(F)cc2)cc1
[1]
  GI50: 6.6 µM
[2]
  GI50: > 100 µM
[3]
  GI50: 4.1 µM
